Test results from ChEMBL document CHEMBL3745708, “Design of α7 nicotinic acetylcholine receptor ligands using the (het)Aryl-1,2,3-triazole core: Synthesis, in vitro evaluation and SAR studies” (Eur J Med Chem, 2016).

Key:
[1] = target: Neuronal acetylcholine receptor subunit alpha-7 (Rattus norvegicus, UniProt Q05941); assay: Displacement of [125I]alpha-bungarotoxin from alpha7 nAchR in rat frontal cortices
Method in brief: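 Competition binding against [125I]-α-bungarotoxin as reference radioligand at α7 nAChR. IC50 read graphically for each compound, then converted to Ki.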

[2] = target: Neuronal acetylcholine receptor; alpha4/beta2 (Homo sapiens, UniProt P17787+P43681); assay: Displacement of [3H]cytisine from human recombinant alpha4beta2 nicotinic receptor expressed in SH-SY5Y cells after 120 mins by scintillation counting; format: cell-based
Chain of Neuronal acetylcholine receptor; alpha4/beta2 (P17787 whole entry): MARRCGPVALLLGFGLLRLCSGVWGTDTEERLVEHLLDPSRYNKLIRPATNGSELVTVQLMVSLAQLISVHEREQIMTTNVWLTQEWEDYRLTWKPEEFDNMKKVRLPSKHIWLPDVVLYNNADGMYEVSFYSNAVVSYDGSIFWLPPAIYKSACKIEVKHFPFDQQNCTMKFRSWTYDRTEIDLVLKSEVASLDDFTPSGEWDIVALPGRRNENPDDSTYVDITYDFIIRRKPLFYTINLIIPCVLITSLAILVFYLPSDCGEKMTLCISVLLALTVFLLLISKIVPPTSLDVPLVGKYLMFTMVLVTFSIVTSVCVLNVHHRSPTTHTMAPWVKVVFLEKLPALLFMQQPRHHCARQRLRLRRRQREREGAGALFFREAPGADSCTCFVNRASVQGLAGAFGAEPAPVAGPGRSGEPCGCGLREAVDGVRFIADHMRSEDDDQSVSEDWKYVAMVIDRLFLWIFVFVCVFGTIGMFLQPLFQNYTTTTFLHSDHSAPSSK
Chain of Neuronal acetylcholine receptor; alpha4/beta2 (P43681 whole entry): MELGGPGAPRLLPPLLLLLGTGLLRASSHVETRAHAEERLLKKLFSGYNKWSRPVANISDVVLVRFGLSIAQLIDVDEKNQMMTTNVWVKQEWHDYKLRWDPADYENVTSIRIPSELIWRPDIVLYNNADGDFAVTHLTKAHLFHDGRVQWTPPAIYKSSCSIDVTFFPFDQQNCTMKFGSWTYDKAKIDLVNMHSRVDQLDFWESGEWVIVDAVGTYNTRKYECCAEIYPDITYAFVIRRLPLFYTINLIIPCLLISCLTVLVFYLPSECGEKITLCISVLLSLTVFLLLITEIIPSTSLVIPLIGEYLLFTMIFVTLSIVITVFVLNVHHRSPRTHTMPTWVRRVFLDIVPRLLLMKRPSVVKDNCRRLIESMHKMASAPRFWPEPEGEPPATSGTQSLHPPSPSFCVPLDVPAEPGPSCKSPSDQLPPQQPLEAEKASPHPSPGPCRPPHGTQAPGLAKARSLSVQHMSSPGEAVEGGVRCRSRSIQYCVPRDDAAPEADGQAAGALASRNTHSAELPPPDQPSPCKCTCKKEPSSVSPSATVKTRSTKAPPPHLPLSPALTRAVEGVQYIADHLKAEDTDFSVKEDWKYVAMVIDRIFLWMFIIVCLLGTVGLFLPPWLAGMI
Method in brief: (§1)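 Selectivity binding run by an outside contract lab on cells transfected with the human recombinant receptor. Reference radioligands: [3H]cytisine for α4β2 and [3H]BRL 43694 for 5-HT3.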

[3] = target: T1, 5-hydroxytryptamine receptor 3A (Homo sapiens, UniProt P46098); assay: Displacement of [3H]BRL 43694 from human 5-HT3 receptor expressed in CHO cells after 120 mins by scintillation counting; format: cell-based; method in brief: as §1
T1 sequence (P46098 whole entry): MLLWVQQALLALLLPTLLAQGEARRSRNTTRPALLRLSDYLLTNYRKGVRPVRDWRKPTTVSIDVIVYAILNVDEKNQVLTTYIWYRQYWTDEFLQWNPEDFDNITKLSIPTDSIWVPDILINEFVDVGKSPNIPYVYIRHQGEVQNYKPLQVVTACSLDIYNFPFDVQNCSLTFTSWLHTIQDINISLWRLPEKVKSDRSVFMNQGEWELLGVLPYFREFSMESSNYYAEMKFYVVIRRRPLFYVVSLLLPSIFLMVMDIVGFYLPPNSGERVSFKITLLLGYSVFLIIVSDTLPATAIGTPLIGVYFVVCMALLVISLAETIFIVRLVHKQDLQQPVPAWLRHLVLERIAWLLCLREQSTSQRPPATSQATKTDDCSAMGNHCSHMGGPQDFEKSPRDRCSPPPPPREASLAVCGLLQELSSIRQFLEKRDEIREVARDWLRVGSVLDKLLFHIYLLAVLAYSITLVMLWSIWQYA

Chain of Neuronal acetylcholine receptor subunit alpha-7 (Q05941 whole entry): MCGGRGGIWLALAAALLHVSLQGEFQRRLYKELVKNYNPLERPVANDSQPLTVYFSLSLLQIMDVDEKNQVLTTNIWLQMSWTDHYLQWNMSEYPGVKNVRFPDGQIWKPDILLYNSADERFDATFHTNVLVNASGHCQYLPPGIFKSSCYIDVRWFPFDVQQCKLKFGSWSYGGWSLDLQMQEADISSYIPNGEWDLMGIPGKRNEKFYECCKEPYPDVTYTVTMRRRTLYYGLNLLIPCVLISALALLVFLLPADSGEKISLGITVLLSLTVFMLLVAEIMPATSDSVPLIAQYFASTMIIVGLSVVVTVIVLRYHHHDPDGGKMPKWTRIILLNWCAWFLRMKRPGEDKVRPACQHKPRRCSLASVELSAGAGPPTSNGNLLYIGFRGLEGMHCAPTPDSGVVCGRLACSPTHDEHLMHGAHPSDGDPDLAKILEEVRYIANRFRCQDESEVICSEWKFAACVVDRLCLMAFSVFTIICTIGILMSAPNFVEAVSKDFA

Compound | Ki [1] | further results
OCCc1ccc(-c2cn([C@H]3CN4CCC3CC4)nn2)cc1 | 130 nM | 
O=C(N[C@@H]1CN2CCC1CC2)c1cc2ccoc2cn1 | 1.27 nM | 
FCCc1ccc(-c2cn([C@H]3CN4CCC3CC4)nn2)cc1 | 230 nM | 
FCc1ccc(-c2cn([C@H]3CN4CCC3CC4)nn2)cc1 | 21 nM | 
COc1cccc(-c2cn([C@H]3CN4CCC3CC4)nn2)c1 |  | Ki [2]: 1000 nM; Ki [3]: 3 nM
c1cc2cc(-c3cn([C@H]4CN5CCC4CC5)nn3)ccc2o1 |  | Ki [2]: 1000 nM; Ki [3]: 3 nM
c1cc(-c2cn([C@H]3CN4CCC3CC4)nn2)ccn1 | 141 nM | 
COc1ccc(-n2cc(C3(F)CN4CCC3CC4)nn2)cc1 (stereo not drawn) | > 1000 nM | 
c1cc2cc(-c3cn(C4CN5CCC4CC5)nn3)ccc2[nH]1 (stereo not drawn) |  | Kd [1]: 120 nM; Ki [2]: 750 nM; Ki [3]: 52 nM
FCCOc1ccc(-c2cn([C@H]3CN4CCC3CC4)nn2)cc1 | 190 nM | 
OCc1ccc(-c2cn([C@H]3CN4CCC3CC4)nn2)cc1 | 10 nM | 
COc1ccccc1-c1cn([C@H]2CN3CCC2CC3)nn1 | 112 nM | 
Fc1ccc(-c2cn([C@H]3CN4CCC3CC4)nn2)cc1 | 15 nM | 
O=C(N[C@H]1CN2CCC1CC2)c1ccc(Cl)cc1 [PNU-282987] | 17 nM | 
OCCOc1ccc(-c2cn([C@H]3CN4CCC3CC4)nn2)cc1 | 215 nM | 
COc1ccc(-n2cc(C3(O)CN4CCC3CC4)nn2)cc1 (stereo not drawn) | > 1000 nM | 
OC1(c2cn(-c3ccc(Br)cc3)nn2)CN2CCC1CC2 (stereo not drawn) | > 1000 nM | 
COc1ccc(-c2cn([C@H]3CN4CCC3CC4)nn2)cc1 | 11 nM | 
COCOCCOc1ccc(-c2cn([C@H]3CN4CCC3CC4)nn2)cc1 | 225 nM | 
